Shown are actives, neighbours in structure and some others; about 4.6% of the full set was active somewhere.
TAAR1 antagonist: human TAAR1 antagonists, primary screen, Fluo-8 calcium fluorescence, CHO RD-HGA16 cells; antagonist; actives 1.5% (n = 360,000); Trace amine-associated receptor 1 (Homo sapiens), Q96RJ0; inhibition, % at 3 µM; AID 624466, 2012;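 active means inhibition above a per-plate cutoff, the mean inhibition of test compounds on that plate plus 3 SD, cut at about 49% in these data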;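 further: 0% = DMSO plus EC80 beta-PEA response and 100% = DMSO alone without agonist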
Target sequence (Q96RJ0 whole entry, looked up): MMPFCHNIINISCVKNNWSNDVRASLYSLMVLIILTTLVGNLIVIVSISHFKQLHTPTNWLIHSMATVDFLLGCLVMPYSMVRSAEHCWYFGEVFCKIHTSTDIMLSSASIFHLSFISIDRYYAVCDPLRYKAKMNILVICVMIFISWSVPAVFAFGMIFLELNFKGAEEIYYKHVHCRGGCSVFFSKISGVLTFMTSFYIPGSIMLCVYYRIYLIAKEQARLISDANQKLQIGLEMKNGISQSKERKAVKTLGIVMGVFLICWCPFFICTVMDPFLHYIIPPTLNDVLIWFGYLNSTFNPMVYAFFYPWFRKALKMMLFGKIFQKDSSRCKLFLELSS
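Test system: hTAAR1-expressing CHO RD-HGA16 cells, Gα16-coupled; Probe or stimulus: EC80 β-phenethylamine stimulus; Compound dosing: single nominal final test compound concentration of 3 µM; Timing: 140 s kinetic read after compound, 140 s after agonist; Signal: Fluo-8 calcium-sensitive fluorescence; Measure: % inhibition of agonist calcium response; Controls: DMSO and EC80 PEA controls.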
CHO parental Ca: ATP-evoked calcium signal inhibitors, parental CHO, primary screen, counter-screen for OX1R antagonist project, cell-based, fluorescence, Fluo-8 calcium dye. inhibition, % at 5.6 µM. AID 463079, 2010. parental CHO-K1, ATP-induced calcium, Fluo-8 fluorescence. actives 0.63% (n = 330,000);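 active means inhibition above that plate's mean sample inhibition plus 3 SD, cut at about 26% in these data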;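 further: 0% = ATP-challenged DMSO wells and 100% = DMSO wells without ATP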
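Measured by: calcium-sensitive Fluo-8 fluorescence / Test system: CHO parental line / Controls: ATP-challenged DMSO wells low, unchallenged DMSO wells high / Measure: % inhibition / Compound: single nominal dose of 5.6 µM per compound / Replicates: single well per compound, no replicates / Reagent: ATP as calcium-mobilizing challenge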
OX1R antag-1: antagonists of human orexin 1 receptor (OX1R); OX1R-expressing cells, FRET antagonist read-out; inhibition, % at 6.6 µM; actives 1.8% (n = 330,000); AID 485270, 2010; in the data active means inhibition mostly above about 38%, no sharp cut-off; inactive means mostly below about 40%;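 further: 0% = agonist challenge alone and 100% = reference antagonist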
TAAR1 ag: human TAAR1 agonists, primary screen, Fluo-8 calcium fluorescence, CHO RD-HGA16 cells | actives 0.99% (n = 360,000) | Trace amine-associated receptor 1 (Homo sapiens), Q96RJ0 | vehicle wells 0%, saturating PEA agonist 100% | activation, % at 3 µM;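 active means activation above the mean activation of all test compounds in the run plus 3 SD, cut at about 38% in these data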
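Test system: RD-HGA16 (CHO) cells co-expressing Gα16 and hTAAR1 | Doses: Single dose, 3 µM | Schedule: 17-24 h seeding, 75 min 37 °C dye, 30 min RT | Evaluation: % activation from peak over basal fluorescence ratio, DMSO-to-PEA scaled | Technique: Kinetic Fluo-8 calcium fluorescence | Benchmarks: Low control DMSO, high control PEA (EC100)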
OX1R antag-2: OX1R (HCRTR1) antagonists, primary screen, fluorescence, CHO/OX1R cells, Fluo-8 calcium, orexin A; actives 0.43% (n = 330,000); Fluo-8 calcium fluorescence; inhibition, % at 5 µM;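 active means inhibition above its plate's threshold, mean inhibition of all tested compounds on the plate plus 3 SD, cut at about 37% in these data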;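 further: 0% = orexin A challenge wells and 100% = SB-334867-A antagonist wells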
GPR7 antagonist: GPR7 receptor antagonists, primary screen, cell-based, fluorescence, single concentration. actives 1.1% (n = 290,000). GPR7-expressing cells, fluorescence antagonist assay. AID 1861, 2009. Neuropeptides B/W receptor type 1 (Homo sapiens), P48145. inhibition, % at 4.4 µM; in the data active means inhibition above about 16%, passing the limit was not always enough;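 further: cells stimulated with the agonist NPW; 0% = agonist with vehicle and 100% = vehicle without agonist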
Target sequence (P48145 whole entry, looked up): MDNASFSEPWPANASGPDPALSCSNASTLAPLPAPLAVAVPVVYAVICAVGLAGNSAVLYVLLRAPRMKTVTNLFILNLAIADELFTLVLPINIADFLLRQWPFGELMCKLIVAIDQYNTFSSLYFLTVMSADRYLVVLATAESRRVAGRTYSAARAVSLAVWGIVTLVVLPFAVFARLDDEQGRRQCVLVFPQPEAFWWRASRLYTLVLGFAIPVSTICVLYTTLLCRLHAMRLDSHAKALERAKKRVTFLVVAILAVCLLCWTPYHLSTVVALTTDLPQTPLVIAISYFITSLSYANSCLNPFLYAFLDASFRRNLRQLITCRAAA
nonsel antag count: nonselective antagonists in TAAR1 counter-screen cells, counter-screen for hTAAR1 antagonist project, cell-based, fluorescence, calcium | shares compounds with TAAR1 antagonist | counterscreen cell line, antagonist mode | inhibition, % at 3 µM | actives 77% (n = 2,400) | AID 651780, 2012; in the data active means inhibition above about 22%;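 further: CHO-Ga16 host cells stimulated with ATP at an EC80 level; 0% = agonist EC80 plus vehicle and 100% = vehicle without agonist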
TAAR1 antag conf: human TAAR1 antagonists, retest of hits, confirmation, cell-based, fluorescence | TAAR1-expressing cells, fluorescence antagonist read-out | shares compounds with TAAR1 antagonist | inhibition, % at 3 µM | AID 651785, 2012 | actives 40% (n = 2,400); in the data active means inhibition above about 49%;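 further: CHO-Ga16 host cells challenged with agonist PEA near its EC80; 0% = agonist at EC80 plus vehicle and 100% = vehicle with no agonist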
Ga16 nonsel ag: calcium activation in Ga16-expressing cells, counter-screen for TAAR1 antagonist project, cell-based, fluorescence; activation, % at 3 µM; agonist counterscreen; actives 18% (n = 2,400); shares compounds with TAAR1 antagonist; in the data active means activation above about 12%;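 further: 0% = vehicle wells and 100% = saturating stimulus response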
TAAR1 ag count: TAAR1 activation by candidate antagonists – cell-based, fluorescence, counter-screen for TAAR1 antagonist project. shares compounds with TAAR1 antagonist. hTAAR1 cell line, agonist mode. activation, % at 3 µM. actives 2% (n = 2,400). AID 651955, 2012; in the data active means activation above about 37%;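 further: CHO cells stably expressing TAAR1 with calcium dye readout; 0% = DMSO vehicle and 100% = full agonist response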
Starred values were filed as active, the others as inactive; / = no result given; ! = a repeat was not active.

SMILES	TAAR1 antagonist	CHO parental Ca	OX1R antag-1	TAAR1 ag	OX1R antag-2	GPR7 antagonist	nonsel antag count	TAAR1 antag conf	Ga16 nonsel ag	TAAR1 ag count
CCn1cc(CN2CCN(Cc3ccc(C)o3)C(CCO)C2)c2ccccc21 (centres undefined)	3	-16	8	1	-24	-4	/	/	/	/
CNC(=O)c1ccsc1NC(=O)c1sc2ccccc2c1Cl	71*	7	56*	10	-20	-8	35*	50*	9	4
O=C(Nc1cccc(NC(=O)c2sc3ccccc3c2Cl)c1)c1ccco1	55*	-22	76*	8	-6	-13	19	21	2	-3
Cc1cc(=O)oc2c3c(cc(OCC(=O)NCCN4CCOCC4)c12)OC(C)(C)CC3	1	-10	19	1	-15	1	/	/	/	/
CCN(C(=O)c1cnc(N2CCN(c3ncccn3)CC2)c2ccccc12)c1cccc(Cl)c1	50*	-12	16	13	-40	-3	27*	31	4	6
Cc1cc(C(=O)COC(=O)c2nccnc2N)c(C)n1C	105*	-10	70	-3	-19	-10	11	7	-1	-2
COc1cc(/C=N/NC(=O)c2ccccn2)ccc1OC(=O)c1ccc(Br)cc1	40	13	6	2	-7	-17	/	/	/	/
O=C(c1cc(-c2ccc(Cl)cc2)nc2ccccc12)N1CCC1	20	-11	13	2	-19	/	/	/	/	/
Cc1cc([N+](=O)[O-])nn1CC(=O)NCCc1c[nH]c2ccccc12	8	-12	16	2	-19	-1	/	/	/	/
c1ccc(-c2cc3c(N4CCN(c5ncccn5)CC4)ncnc3s2)cc1	55*	-31	14	5	-35	-3	30*	50*	4	6
CC(C)(C)OC(=O)NCCCC[C@H](NC(=O)c1nc[nH]c1C(=O)N1CCN(C(=O)OC(C)(C)C)CC1)C(=O)OC(C)(C)C	50*	-17	-1	14	-39	-13	17	39	6	8
CCOc1ccc(N2C(=O)C(Cl)=C(Nc3ccccc3O)C2=O)cc1	57*	-26	9	15	2	-7	28*	39	12*	7
COc1ccc(Sc2ccc(-c3nc4cnccn4c3NC3CCCCC3)cc2OC)cc1	58*	-10	5	10	10	/	29*	41	4	4
O=C(c1cnc(N2CCN(c3ncccn3)CC2)c2ccccc12)N1CCN(c2ncccn2)CC1	59*	-6	17	21	-22	-10	32*	49*	11	13
Cc1ccc(C(=O)Nc2cccc(N3C(=O)C4CCC(C)CC4C3=O)c2)cc1 (centres undefined)	71*	-15	14	12	-7	-18	31*	50*	8	5
COc1ccc(CCNC2=C(Cl)C(=O)N(CCc3ccccc3)C2=O)cc1OC	74*	-14	23	13	-26	-8	38*	46	8	4
COc1ccc(/C=C(\C#N)C(=O)c2c(C)[nH]c3ccccc23)cc1OC	59*	-12	26	5	-18	-4	17	32	2	3
O=C(Nc1nc2ccc(SC(F)F)cc2s1)c1ccc(NS(=O)(=O)c2ccc(F)c(F)c2)cc1	44	-9	25	0	4	-12	/	/	/	/
COc1ccc(/C=N/NC(=O)c2cc3c(ccc4ccccc43)o2)cc1OC	53*	/	/	7	/	-12	28*	36	7	3
CN(C)S(=O)(=O)c1cccc(NC(=O)CSc2nc3ccccc3[nH]2)c1	10	-3	26	10	-3	-14	/	/	/	/
O=C1c2cccnc2C(=O)N1Cc1ccc(F)cc1S(=O)(=O)NCc1ccco1	-13	11	18	4	-6	0	/	/	/	/
COC(=O)Cn1c(=NC(=O)c2cc(OC)cc(OC)c2)sc2cc(OC)ccc21	4	-4	20	6	-15	3	/	/	/	/
Cc1nc2sc(C(N)=O)c(N)c2c2c1CCCC2	9	-13	5	0	-30	-6	/	/	/	/
COc1ccc2cc(C3=CC(=O)CC(C)(C)C3=O)ccc2c1	61*	/	/	7	/	/	26*	43	6	6
Cc1cccc(NC(=O)CCc2ccc(C)o2)c1	-23	-1	36	2	-32	-6	/	/	/	/
SMILES	TAAR1 antagonist	CHO parental Ca	OX1R antag-1	TAAR1 ag	OX1R antag-2	GPR7 antagonist	nonsel antag count	TAAR1 antag conf	Ga16 nonsel ag	TAAR1 ag count
CC(=O)NNC(=S)NC(=O)c1cccc([N+](=O)[O-])c1	-27	0	34	2	15	0	/	/	/	/
CCN(CC)Cc1oc(-c2ccccc2)cc1C(=O)O	-27	-6	-8	0	-2	-11	/	/	/	/
Cc1ccc(CSCC(=O)Nc2cc(S(=O)(=O)N3CCOCC3)ccc2OCC(F)(F)F)cc1	81*	/	/	0	/	/	12	62*	1	2
CCS(=O)(=O)N1Cc2ccccc2CC1C(=O)Nc1nnc(SCc2ccc(F)cc2)s1 (centres undefined)	62*	-15	6	30	-5	-2	32*	43	9	9
O=C(NCc1ccc(F)cc1)C(=O)NCC1CCCN1S(=O)(=O)c1ccccc1 (centres undefined)	-6	-19	18	-1	-37	/	/	/	/	/
NS(=O)(=O)c1ccc(CNC(=O)c2cc(-c3cccs3)nc3ccccc23)cc1	69*	-2	7	15	-2	-18	36*	51*	9	12
CCC(Sc1nc2ccsc2c(=O)n1Cc1ccc(C(=O)O)cc1)C(=O)Nc1ccc(Cl)cc1 (centres undefined)	4	/	/	4	/	/	/	/	/	/
